From PubChem
Sampled rows, rich in hits. Any-hit rate of the full collection: about 4%.
OX1R antag-1: antagonists of human orexin 1 receptor (OX1R); OX1R-expressing cells, FRET antagonist read-out; inhibition, % at 6.6 µM; actives 1.8% (n = 330,000); AID 485270, 2010; in the data active = inhibition mostly above about 38%, no sharp cut-off; inactive = mostly below about 40%;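 note: 0% = agonist challenge alone and 100% = reference antagonist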
Target sequence (O43613 whole entry, looked up): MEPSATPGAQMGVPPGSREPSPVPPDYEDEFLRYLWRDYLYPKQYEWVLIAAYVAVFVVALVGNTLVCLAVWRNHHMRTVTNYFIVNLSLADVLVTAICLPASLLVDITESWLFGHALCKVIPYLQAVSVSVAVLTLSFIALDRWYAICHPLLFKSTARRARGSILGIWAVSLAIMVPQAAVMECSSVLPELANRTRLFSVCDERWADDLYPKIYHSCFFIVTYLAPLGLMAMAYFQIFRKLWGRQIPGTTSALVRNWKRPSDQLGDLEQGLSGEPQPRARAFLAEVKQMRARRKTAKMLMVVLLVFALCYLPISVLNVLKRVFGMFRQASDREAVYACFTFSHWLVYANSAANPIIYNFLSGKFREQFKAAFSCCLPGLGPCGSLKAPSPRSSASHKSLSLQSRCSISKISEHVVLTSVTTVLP
TAAR1 ag: human TAAR1 agonists, primary screen, Fluo-8 calcium fluorescence, CHO RD-HGA16 cells | Trace amine-associated receptor 1 (Homo sapiens), Q96RJ0 | activation, % at 3 µM | actives 0.99% (n = 360,000) | vehicle wells 0%, saturating PEA agonist 100%;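 active = activation above the mean activation of all test compounds in the run plus 3 SD, cut at about 38% in these data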
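System: CHO RD-HGA16 cells carrying human TAAR1 plus Gα16; Incubation: 17-24 h seeding, 75 min 37 °C dye, 30 min RT; Measured by: Fluo-8 fluorescence, 5 s baseline then 140 s kinetic read; Control set: DMSO and PEA EC100; Replication: single well for each compound.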
OX1R antag-2: OX1R (HCRTR1) antagonists, primary screen, fluorescence, CHO/OX1R cells, Fluo-8 calcium, orexin A; Fluo-8 calcium fluorescence; inhibition, % at 5 µM; actives 0.43% (n = 330,000);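 active = inhibition above its plate's threshold, mean inhibition of all tested compounds on the plate plus 3 SD, cut at about 37% in these data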;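 note: 0% = orexin A challenge wells and 100% = SB-334867-A antagonist wells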
CHO parental Ca: ATP-evoked calcium signal inhibitors, parental CHO, primary screen, counter-screen for OX1R antagonist project, cell-based, fluorescence, Fluo-8 calcium dye. AID 463079, 2010. inhibition, % at 5.6 µM. actives 0.63% (n = 330,000). parental CHO-K1, ATP-induced calcium, Fluo-8 fluorescence;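 active = inhibition above that plate's mean sample inhibition plus 3 SD, cut at about 26% in these data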;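 note: 0% = ATP-challenged DMSO wells and 100% = DMSO wells without ATP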
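Measured by: calcium-sensitive Fluo-8 fluorescence / Test system: CHO parental line / Controls: ATP-challenged DMSO wells low, unchallenged DMSO wells high / Measure: % inhibition / Compound: single nominal dose of 5.6 µM per compound / Replicates: single well per compound, no replicates / Reagent: ATP as calcium-mobilizing challenge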
NTR1 ag: agonists of human NTR1, primary screen, imaging, U2OS cells, beta-arrestin-GFP, high content. Neurotensin receptor type 1 (Homo sapiens), P30989. NTR1-U2OS beta-arrestin-GFP spot imaging, agonist mode. activation, % at 20 µM. actives 0.17% (n = 330,000). AID 493036, 2011;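 active = activation at or above 40% of the spot to cytoplasm intensity ratio, with at least 20 cells analyzed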;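 note: 0% = DMSO without peptide and 100% = 100 nM NTR1 peptide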
TAAR1 antag: human TAAR1 antagonists, primary screen, Fluo-8 calcium fluorescence, CHO RD-HGA16 cells; Trace amine-associated receptor 1 (Homo sapiens), Q96RJ0; antagonist; inhibition, % at 3 µM; actives 1.5% (n = 360,000); AID 624466, 2012;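 active = inhibition above a per-plate cutoff, the mean inhibition of test compounds on that plate plus 3 SD, cut at about 49% in these data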;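 note: 0% = DMSO plus EC80 beta-PEA response and 100% = DMSO alone without agonist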
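Test system – hTAAR1-expressing CHO RD-HGA16 cells, Gα16-coupled · Also added – β-PEA at EC80 concentration, post-compound challenge · Compound – 3 µM, single point · Incubation – dye loading 75 min at 37 °C, then 30 min room temperature · Measured by – Fluo-8 intracellular calcium dye fluorescence, real-time kinetic reads · Benchmarks – vehicle and agonist controls · Replicates – singlicate, one well per test compound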
* marks the source's active call; other numbers are inactive results; x = no result given.

SMILES	OX1R antag-1	TAAR1 ag	OX1R antag-2	CHO parental Ca	NTR1 ag	TAAR1 antag
CCN1CCN(c2c(C=O)c(Cl)nc3ccc(OC)cc23)CC1	8.3	0.5	-22.6	-22.6	1.1	-17.8
O=[N+]([O-])c1sccc1CS(=O)(=O)c1ccccc1	51.5*	0.0	-0.7	-22.0	0.4	7.7
Cc1ccc(S(=O)(=O)Nc2nc(-c3ccccc3)cs2)cc1	8.1	2.4	-8.0	17.5	-0.2	-23.3
Cc1cc(C)c2nc(N(CCCN(C)C)C(=O)c3ccc4c(c3)CCCC4)sc2c1	17.5	28.0	-4.0	-9.6	13.5	9.9
Cc1cc(C)cc(NC(=O)c2nnn(Cc3cc(C)ccc3C)c2N)c1	11.8	x	80.3*	67.6*	10.7	x
COc1ccc(OC)c(N(CC(=O)NC2CC3CCC2C3)S(=O)(=O)c2ccccc2)c1 (stereo not drawn)	46.3*	6.4	-41.1	-39.8	1.5	-22.4
CC(=O)N1C[C@@H](CO)[C@@H]2C[C@H]1c1ccccc1N2C	x	1.4	x	x	x	-5.5
CCS(=O)(=O)c1ccc(OC)c(N=Nc2ccc(O)c3ncccc23)c1	20.7	3.7	-9.1	-7.1	0.8	0.7
CCc1cc2cccc(C)c2nc1SCC(=O)NNC(=O)c1ccco1	69.9*	13.1	-0.1	-21.5	-0.7	-10.6
COCCN(Cc1ccc(C)cc1)C(=O)[C@H]1O[C@@H](n2cnc(C(N)=O)n2)[C@H](O)[C@@H]1O	x	4.0	x	x	x	-27.7
O=c1c2ccccc2nc2c3ccccc3c(NCCO)nn12	49.5*	2.1	-19.3	-9.3	1.7	24.1
O=C(COc1cc2oc(=O)cc(-c3ccccc3)c2cc1Cl)NCCN1CCOCC1	49.0*	6.0	7.0	-13.7	-0.6	-8.1
COc1ccccc1OCC(=O)Nc1cccc(-c2nnc(-c3ccco3)o2)c1	45.7*	19.8	-18.3	-14.5	2.0	41.7
COC(=O)c1ccc(-c2cccc(CN3CCN(c4ncc(Cc5ccccc5)cn4)CC3)c2)cc1	x	2.6	x	x	x	-34.3
C(=N\n1cnnc1)/c1ccc(OCc2ccccc2)cc1	6.2	12.5	-7.2	1.0	0.0	26.7
S=C(NCCCc1cnc[nH]1)NCCCN(Cc1ccccc1)c1ccc(Br)cn1	x	21.6	x	x	x	29.6
C[C@@H]1ON(C)[C@H]2C[C@H]3c4[nH]c5c(-c6ccccc6F)cccc5c4CCN3C(=O)[C@@H]12	x	3.6	x	x	x	20.2
O=c1c(-c2nnc(SCc3ccc(Cl)cc3Cl)o2)cccn1Cc1ccccc1	51.7*	5.9	49.1*	43.0*	6.0	10.0
COc1ccc(CCNc2nc(C)nc3c2oc2ccccc23)cc1OC	53.5*	12.6	30.7	57.6*	4.2	48.9*
CN(C)c1c([N+](=O)[O-])cc2[nH]c(=O)[nH]c2c1[N+](=O)[O-]	41.7*	4.8	8.8	1.1	-3.4	3.6
COc1ccc2nc(SCC(=O)NN)cc(C)c2c1	49.2*	-0.7	19.5	-24.9	-0.6	-11.9
O=C(C1CCCN(S(=O)(=O)c2cccc3cccnc23)C1)N1CCc2ccccc21 (stereo not drawn)	70.3*	6.0	9.5	2.0	2.6	43.6
CCOC(=O)CSc1nc(-c2ccccc2)nc2ccc(F)cc12	0.7	4.3	-7.3	-12.5	7.5	-22.0
O=C(Cc1cccc(NC(=O)C2CCCN(C(=O)C3CCCC3)C2)c1)Nc1cccc(C(=O)N2CCCCC2)c1 (stereo not drawn)	x	4.3	x	x	x	-19.1
Cc1ccc(S(=O)(=O)NC(=O)ON=Cc2ccc3c(c2)OCO3)cc1	x	0.7	x	x	x	-6.9
O=C(CCc1ccccc1)NCCc1ccc(F)cc1	-5.5	1.8	-14.6	-8.9	-0.1	-21.5
COc1ccc(-n2nc(C(=O)NCC(=O)N3CCN(c4ccccn4)CC3)c3ccccc3c2=O)cc1Cl	4.0	4.0	-17.2	-9.2	1.2	17.0
Cc1cc(Nc2ccccc2)nc(N2CCOCC2)n1	1.8	40.8*	-2.7	-7.9	-0.6	-16.9
